# Source: the RNAGym collection of RNA variant scans (doi:10.1126/science.aae0568)
# This sample holds only a part of the variants without activity.
# B1: tRNA (parent)
# chain: GUUCCGUUGGCGUAAUGGUAACGCGUCUCCCUCCUAAGGAGAAGACUGCGGGUUCGAGUCCCGUACGGAACG
# Variants of: B1
# Test: yeast fitness relative to wild type (ratio to wild type); higher = fitter; tRNA-Arg(CCU), competitive growth, 37 C, YPD
# Procedure, shortened: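 The tRNA-Arg(CCU) gene variants were made by chemical synthesis with a 3% per-site mutation rate at 69 sites and inserted at the native genomic locus of Saccharomyces cerevisiae. After pooling, the strains were competed in YPD at 37°C for 24 hours in six parallel replicates. Gene amplicons from the start population and each end population were read by 100-nucleotide paired-end sequencing, and Darwinian fitness relative to wild type was taken from genotype frequency changes. Genotypes needed ≥ 100 starting reads, and estimates < 0.5 were set to 0.5.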
row,Variant,yeast fitness
1,GUUCCGUUGGCGUAAUGGUAAGGCGUCUCCCUCCUAAGGAGAAGACUGCUGGUUCGAGUCCCGUACGGAACG [C22G G50U],0.873
2,GUUCCGUUGGCGUAAUGGUAAGGCGUCUCCCUCCUAAGGACAAGACUGCGGAUUCGAGUCCCGUACGGAACG [C22G G41C G52A],≤ 0.5
3,GUUCCGUUGGCGUAAUGGUAAGGCGUCUCCCUCCUAAGGAGAAGACUGCGGAUUCGAGUCCCGCACGGAACG [C22G G52A U64C],0.537
4,GUUCCGUUGGCGUAAUGGUAAGGCGUCUCCCUCCUAAGGAGAAGACUGCGAGUUCGUGUCCCGUACGGAACG [C22G G51A A57U],≤ 0.5
5,GUUCCGUUGGCGUAAUGGUAAGGCGUCUCCCUCCUAAGGAGAAGACUGCGGGUUCGAGUCUCGUACGAAACG [C22G C61U G68A],≤ 0.5
6,GUUCCGUUGGCGUAAUGGUAAGACGUCUCCCUCCUAAAGAGAAGACUGCGGGUUCGAGUCCCGUACGCAACG [C22G G23A G38A G68C],0.572
7,GUUCCGUUGGCGUAAUGGUAAGGCGUCUCCCUCCUAAGGAGAAGACUGCGGGUUCGAGUCCUGUACGGUACG [C22G C62U A69U],0.591
8,GUUCCGUUGGCGUAAUGGUAAGGCGUCUCCCUCCUAAGGAGAAGACUGCGGAAUCGAGUCCCGUACGGAACG [C22G G52A U53A],≤ 0.5
9,GUUCCGUUGGCGUAAUGGUAAGGCGUCUCCCUCUUAAGGAGAAGACUGCGGGUUCGAGUCCCGUACGGUACG [C22G C34U A69U],0.573
10,GUUCCGUUGGCGUAAUGGUAAGGCGUCUCCCUCCUAAGGAGAAGACUGUGGGUUCGAGUCCCGUGCGGAACG [C22G C49U A65G],0.785
11,GUUCCGUUGGCGUAAUGGUAAGGCGUCUCCCUCCUAAGGAGAAGACUGCGGGUUCGAGUGCCGUACGGAACG [C22G C60G],0.621
12,GUUCCGUUGGCGUAAUGGUAAGGCGUCUCCCUCCUAAGGAGAAGACUGUGGGUUCGAGUACCGUACGGAACG [C22G C49U C60A],≤ 0.5
13,GUUCCGUUGGCGUAAUGGUAAGGCGUCUCCCUCCUAAGGAGAAGACUGCGGCUUCGACUCCCGUUCGGAACG [C22G G52C G58C A65U],0.592
14,GUUCCGUUGGCGUAAUGGUAAGGCGUCUCCCUCCUAAGGAGAAGACUGCGGGUUGGAGUCCCGUACGGAACG [C22G C55G],0.585
15,GUUCCGUUGGCGUAAUGGUAAGGCGUCUCCCUCCUAAGGAGAAGACUGCGGGUUAGAGUCCCGUACGGAACG [C22G C55A],0.712
16,GUUCCGUUGGCGUAAUGGUAAGCCGUCUCCCUCCUAAGGAGACGACUGCCGGUUCGAGUCCCGUACGGAUCG [C22G G23C A43C G50C A70U],0.517
17,GUUCCGUUGGCGUAAUGGUAAGGCGUCUCCCUCCUAACGAGAAGACUGCGGGUUCGAGUUCCGUACGGAACG [C22G G38C C60U],≤ 0.5
18,GUUCCGUUGGCGUAAUGGUAAGGCGUCUCCCUCCUAAGGAGAAGACUGCGGGUUCGACUCCCGUACGGAACG [C22G G58C],0.971
19,GUUCCGUUGGCGUAAUGGUAAGGCGUCUCCCUCCUAAGGAGAAGACUGCGAGUUCGAGUUCCGUACGGAUCG [C22G G51A C60U A70U],0.637

row,Variant,yeast fitness
1,GUUCCGUUGGCGUAAUGGUAAGGCGUCUCCCUCCUAAGGAGAAGACUGCGGGUUCGAGUCCCAUACGUAACG [C22G G63A G68U],≤ 0.5
2,GUUCCGUUGGCGUAAUGGUAAGGCGUCUCCCUCCUAAGGAGAAGACUGUGGGUUCAAGUCCCGUACGGAACG [C22G C49U G56A],0.797
3,GUUCCGUUGGCGUAAUGGUAAGGCGUCUCCCUCCUAAGGAGAAGACUGCAGGUUCGAGCCCCGUACGGAACG [C22G G50A U59C],≤ 0.5
4,GUUCCGUUGGCGUAAUGGUAAGGCGUCUCCCUCCUAAGGAGAAGACUGGGGGUUCGAGUCCCGUACGAAACG [C22G C49G G68A],0.529
5,GUUCCGUUGGCGUAAUGGUAAGGCAUCUCCCUCCUAAGGAGAAGACUGCUGGUUCGAGUCCCGUACGGAACG [C22G G25A G50U],0.593
6,GUUCCGUUGGCGUAAUGGUAAGGCGUCUCCCUCCUAAGGAGAAGACUGCGGGUUCGAGUCCGGUUCGGAACG [C22G C62G A65U],0.534
7,GUUCCGUUGGCGUAAUGGUAAGGCAUCUCCCUCCUAAGGAGAAGACUGCGGGUUCGAGUCUCGUACGGAACG [C22G G25A C61U],0.647
8,GUUCCGUUGGCGUAAUGGUAAGGCGUCUCCCUCCUAAAGAGAAGACUGCGGGUUCGAGUCCCGUACGGAACG [C22G G38A],0.776
9,GUUCCGUUGGCGUAAUGGUAAGCCGUCUCCCUCCUAAGGAGACGACUGCCGGUUCGAGUCCCGUACGGAACG [C22G G23C A43C G50C],≤ 0.5
10,GUUCCGUUGGCGUAAUGGUAAGGCGUCUCCCUCCUAAGGAGAAGACUGCGGGUUCAAGUCCCGUACGGAACG [C22G G56A],1.07
11,GUUCCGUUGGCGUAAUGGUAAGGCGUCUCCCUCUUAAGGAGAAGACUGUGGGUUGGAGUCCUGUACGGAACG [C22G C34U C49U C55G C62U],≤ 0.5
12,GUUCCGUUGGCGUAAUGGUAAGGCGUCUCCCUCCUAAGGAAAAGACUGCGGGUUCGAGUCCACUACGGAACG [C22G G41A C62A G63C],0.615
13,GUUCCGUUGGCGUAAUGGUAAGGCGUCUCCCUCCUAAGGAGAAGACUGCGGGUUCGAGUCCCAUACGGAACG [C22G G63A],0.891
14,GUUCCGUUGGCGUAAUGGUAAGCCGUCUCCCUCCUAAGAAGAAGCCUGUGGGUUCGAGUCUCGUACGAAACG [C22G G23C G39A A45C C49U C61U G68A],≤ 0.5
15,GUUCCGUUGGCGUAAUGGUAAGCCGUCUCCCUCCUAAGGAGUAGACUGCGGGUUCGAGUCCCGUACGGAACG [C22G G23C A42U],0.573
16,GUUCCGUUGGCGUAAUGGUAAGGCGUCUCCCUCCUAAGGAGAAGACUCCGGGUUCGAGUCCCGUACGGAACG [C22G G48C],0.811
17,GUUCCGUUGGCGUAAUGGUAAGACGUCUCCCUCCUAAGGAGAAGACUGCGGGUUCGAGUCCCGUACGGAACG [C22G G23A],0.644
18,GUUCCGUUGGCGUAAUGGUAAGGCGUCUCCCUCCUAAGGAGAAGACUGUGGGUUCGAGUCCCGUAUGGAACG [C22G C49U C66U],0.666
